{"source": "ChEMBL document CHEMBL1147041", "about": "“Modulation of human neural stem cell differentiation in Alzheimer (APP23) transgenic mice by phenserine” (2007)", "key": {"Mus musculus [1]": {"tested_on": "Mus musculus", "assay": "Decrease in amyloid precursor protein expression in APP23 transgenic mouse hippocampus at 25 mg/kg/day, ip for 14 days by Western blot relative to control", "assay_type": "functional", "design": "scale not given: the % may be the effect or the level left", "settings": "route intraperitoneal"}, "[2]": {"assay": "Effect on neuronal differentiation of human neural stem cells transplanted in APP23 transgenic mouse motor cortex region assessed as increase of beta-3 tubulin+/BrdU+ count at 25 mg/kg/day, ip for 14 days", "assay_type": "functional, Neural stem cell", "settings": "route intraperitoneal", "procedure,_shortened": "(§1)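 Mice received daily i.p. drug or saline for 14 days. BrdU-labelled (3 µM, 48 h) fetal human neural stem cells, ≈105 cells, were then injected into the right lateral ventricle with no immunosuppression. Daily injections resumed for 1 week after a 2-day recovery. At 6 weeks, 20 µm coronal sections from paraformaldehyde-perfused brains were double-stained for BrdU plus GFAP or β-III tubulin. Cells were counted bilaterally at ×400 on 4–6 sections per mouse, n = 6–7 per group, and compared by ANOVA.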"}, "[3]": {"assay": "Effect on neuronal differentiation of human neural stem cells transplanted in APP23 transgenic mouse hippocampus CA1 region assessed as increase of beta-3 tubulin+/BrdU+ count at 25 mg/kg/day, ip for 14 days", "assay_type": "functional, Neural stem cell", "settings": "route intraperitoneal", "procedure,_shortened": "as §1"}, "Mus musculus [4]": {"tested_on": "Mus musculus", "assay": "Decrease in glial fibrillary acidic protein expression in APP23 transgenic mouse hippocampus at 25 mg/kg/day, ip for 14 days by Western blot relative to control", "assay_type": "functional", "design": "scale not given: the % may be the effect or the level left", "settings": "route intraperitoneal"}, "Mus musculus [5]": {"tested_on": "Mus musculus", "assay": "Decrease in amyloid precursor protein expression in APP23 transgenic mouse cerebral cortices at 25 mg/kg/day, ip for 14 days by Western blot relative to control", "assay_type": "functional, organism-based"}, "Mus musculus [6]": {"tested_on": "Mus musculus", "assay": "Decrease in amyloid precursor protein expression in wild type mouse cerebral cortices at 25 mg/kg/day, ip for 14 days by Western blot relative to control", "assay_type": "functional, organism-based"}, "[7]": {"assay": "Effect on glial differentiation of human neural stem cells transplanted in APP23 transgenic mouse hippocampus assessed as reduction of GFAP+/BrdU+ count at 25 mg/kg/day, ip for 14 days by fluorescent immunohistochemistry", "assay_type": "functional, Neural stem cell", "design": "scale not given: the % may be the effect or the level left", "settings": "route intraperitoneal", "procedure,_shortened": "as §1"}, "[8]": {"assay": "Effect on neuronal differentiation of human neural stem cells transplanted in APP23 transgenic mouse somatosensory region assessed as increase of beta-3 tubulin+/BrdU+ count at 25 mg/kg/day, ip for 14 days", "assay_type": "functional, Neural stem cell", "settings": "route intraperitoneal", "procedure,_shortened": "as §1"}, "[9]": {"assay": "Effect on neuronal differentiation of human neural stem cells transplanted in APP23 transgenic mouse hippocampus CA2 region assessed as increase of beta-3 tubulin+/BrdU+ count at 25 mg/kg/day, ip for 14 days", "assay_type": "functional, Neural stem cell", "settings": "route intraperitoneal", "procedure,_shortened": "as §1"}, "[10]": {"assay": "Effect on neuronal differentiation of human neural stem cells transplanted in wild type mouse hippocampus CA1 region assessed as increase of beta-3 tubulin+/BrdU+ count at 25 mg/kg/day, ip for 14 days", "assay_type": "functional, Neural stem cell", "settings": "route intraperitoneal", "procedure,_shortened": "as §1"}}, "note": "Activity calls are given as the source filed them. No cut-off for these calls is given here."}
{"smiles": "CN1CC[C@]2(C)c3cc(OC(=O)Nc4ccccc4)ccc3N(C)C12", "note": "(stereo not given in full)", "values": [{"measurement": "Activity", "setting": "Mus musculus [1]", "value": 38, "unit": "%"}, {"measurement": "Activity", "setting": "[2]", "value": 32, "unit": "%"}, {"measurement": "Activity", "setting": "[3]", "value": 32, "unit": "%"}, {"measurement": "Activity", "setting": "Mus musculus [4]", "value": 36, "unit": "%"}, {"measurement": "Activity", "setting": "Mus musculus [5]", "value": "Active"}, {"measurement": "Activity", "setting": "Mus musculus [6]", "value": "Active"}, {"measurement": "Activity", "setting": "[7]", "value": 28, "unit": "%"}, {"measurement": "Activity", "setting": "[8]", "value": 32, "unit": "%"}, {"measurement": "Activity", "setting": "[9]", "value": 32, "unit": "%"}, {"measurement": "Activity", "setting": "[10]", "value": 40, "unit": "%"}]}
